According to ChEMBL document CHEMBL3797174, “Iodine catalyzed simple and efficient synthesis of antiproliferative 2-pyridones” (Bioorg Med Chem Lett, 2016):

Key:
[1] = tested on: MCF7; assay: Cytotoxicity against human MCF7 cells assessed as inhibition of cell proliferation after 24 hrs by MTT assay; assay type: functional, cell-based; details: MCF7, 24 h
[2] = tested on: HepG2; assay: Cytotoxicity against human HepG2 cells assessed as inhibition of cell proliferation after 24 hrs by MTT assay; assay type: functional, cell-based; details: HepG2, 24 h
Summary of the method: (§1)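 MTT reduction by viable cells; formazan dissolved in DMSO, absorbance read at 570 nm. […] Values expressed as IC50 (µM).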

[3] = Cytotoxicity against human SKOV3 cells assessed as inhibition of cell proliferation after 24 hrs by MTT assay; assay type: functional, cell-based; details: SK-OV-3, 24 h; summary of the method: as §1
[4] = tested on: A549; assay: Cytotoxicity against human A549 cells assessed as inhibition of cell proliferation after 24 hrs by MTT assay; assay type: functional, cell-based; details: A549, 24 h; summary of the method: as §1
[5] = tested on: MRC5; assay: Cytotoxicity against human MRC5 cells assessed as cell viability after 24 hrs by MTT assay; assay type: cell-based; details: MRC5, 24 h; summary of the method: as §1
[6] = tested on: MCF7; assay: Induction of apoptosis in human MCF7 cells assessed as increase in caspase 9 activation at 8 to 12 uM using AFC-conjugated […] as substrate after 24 to 48 hrs by fluorescence analysis relative to control; assay type: functional
[7] = tested on: MCF7; assay: Induction of apoptosis in human MCF7 cells assessed as increase in caspase 3 activation at 8 to 12 uM using AFC-conjugated […] as substrate after 24 to 48 hrs by fluorescence analysis relative to control; assay type: functional

Q: For `CCOC(=O)c1c(C)[nH]c(=O)c(C#N)c1-c1ccc([N+](=O)[O-])cc1`, which IC50 [1] is on record?
A: The IC50 was 82 µM.

Q: And the IC50 [2]?
A: The IC50 was 21.7 µM.

Q: And the IC50 [3]?
A: The IC50 was over 100 µM.

Q: What about the IC50 [4] of the same compound?
A: Its IC50 is over 100 µM.

Q: And the IC50 [5]?
A: The IC50 was 2230 µM.

Q: For `CCOC(=O)c1c(C)[nH]c(=O)c(C#N)c1-c1ccco1`, which IC50 [1] is on record?
A: Its IC50 is 17.5 µM.

Q: And the IC50 [2]?
A: Its IC50 is 57.4 µM.

Q: And the IC50 [3]?
A: The IC50 was 76 µM.

Q: And the IC50 [4]?
A: Its IC50 is over 100 µM.

Q: And the IC50 [5]?
A: The IC50 was 407 µM.

Q: For `CCOC(=O)c1c(C)[nH]c(=O)c(C#N)c1-c1cccs1`, which IC50 [1] is on record?
A: Its IC50 is 33.4 µM.

Q: And the IC50 [2]?
A: Its IC50 is 74 µM.

Q: What about the IC50 [3] of the same compound?
A: Its IC50 is 97.3 µM.

Q: What about the IC50 [4] of the same compound?
A: Its IC50 is 20.1 µM.

Q: And the IC50 [5]?
A: The IC50 was 205 µM.

Q: With `CCOC(=O)c1c(C)[nH]c(=O)c(C#N)c1-c1ccc(C#N)cc1` as the compound, how does the IC50 [1] read?
A: The IC50 was 9.32 µM.

Q: What about the IC50 [2] of the same compound?
A: The IC50 was 20.2 µM.

Q: What about the IC50 [3] of the same compound?
A: The IC50 was over 100 µM.

Q: What about the IC50 [4] of the same compound?
A: The IC50 was over 100 µM.

Q: And the IC50 [5]?
A: The IC50 was 1220 µM.

Q: For `CCOC(=O)c1c(C)[nH]c(=O)c(C#N)c1-c1cc(OC)c(OC)c(OC)c1`, which IC50 [1] is on record?
A: The IC50 was 18.1 µM.

Q: What about the IC50 [2] of the same compound?
A: Its IC50 is 20.9 µM.

Q: What about the IC50 [3] of the same compound?
A: Its IC50 is over 100 µM.

Q: What about the IC50 [4] of the same compound?
A: Its IC50 is 23.4 µM.

Q: And the IC50 [5]?
A: Its IC50 is 253 µM.

Q: With `CCOC(=O)c1c(C)[nH]c(=O)c(C#N)c1-c1ccc(C)cc1` as the compound, how does the IC50 [1] read?
A: Its IC50 is 8 µM.

Q: What about the IC50 [2] of the same compound?
A: Its IC50 is 11.9 µM.

Q: And the IC50 [3]?
A: The IC50 was over 100 µM.

Q: And the IC50 [4]?
A: Its IC50 is 15.8 µM.

Q: What about the “fold change (FC)” value [6] of the same compound?
A: The value was 2.

Q: And the IC50 [5]?
A: Its IC50 is 438 µM.

Q: What about the “fold change (FC)” value [7] of the same compound?
A: Its value is 2.

Q: With `CCOC(=O)c1c(C)[nH]c(=O)c(C#N)c1-c1ccccc1` as the compound, how does the IC50 [1] read?
A: The IC50 was 22 µM.

Q: And the IC50 [2]?
A: The IC50 was 38.5 µM.

Q: And the IC50 [3]?
A: The IC50 was over 100 µM.

Q: And the IC50 [4]?
A: The IC50 was over 100 µM.

Q: And the IC50 [5]?
A: The IC50 was 220 µM.

Q: What does the source list for `CCOC(=O)c1c(C)[nH]c(=O)c(C#N)c1-c1ccc(Br)cc1`?
A: IC50 [1]: 31.8 µM; IC50 [2]: 65.5 µM; IC50 [3]: > 100 µM; IC50 [4]: > 100 µM; IC50 [5]: 310 µM

Q: With `CCOC(=O)c1c(C)[nH]c(=O)c(C#N)c1-c1ccc(OC)cc1` as the compound, how does the IC50 [1] read?
A: The IC50 was 36.1 µM.

Q: What about the IC50 [2] of the same compound?
A: The IC50 was 51.5 µM.

Q: And the IC50 [3]?
A: Its IC50 is over 100 µM.

Q: What about the IC50 [4] of the same compound?
A: Its IC50 is 25.1 µM.

Q: And the IC50 [5]?
A: The IC50 was 192 µM.

Q: With `CCOC(=O)c1c(C)[nH]c(=O)c(C#N)c1-c1ccccc1Cl` as the compound, how does the IC50 [1] read?
A: Its IC50 is 25.4 µM.

Q: And the IC50 [2]?
A: Its IC50 is 34.1 µM.

Q: And the IC50 [3]?
A: The IC50 was over 100 µM.

Q: And the IC50 [4]?
A: The IC50 was 25 µM.

Q: And the IC50 [5]?
A: The IC50 was 229 µM.

Q: Which IC50 [1] does the source give for `CCOC(=O)c1c(C)[nH]c(=O)c(C#N)c1-c1ccc(F)cc1` here?
A: The IC50 was 22.9 µM.

Q: What about the IC50 [2] of the same compound?
A: Its IC50 is 18.6 µM.

Q: What about the IC50 [3] of the same compound?
A: The IC50 was over 100 µM.

Q: And the IC50 [4]?
A: The IC50 was 15.4 µM.

Q: And the IC50 [5]?
A: Its IC50 is 149 µM.

Q: Which IC50 [1] does the source give for `CCOC(=O)c1c(C)[nH]c(=O)c(C#N)c1-c1ccc2c(c1)OCO2` here?
A: The IC50 was 34 µM.

Q: And the IC50 [2]?
A: The IC50 was over 100 µM.

Q: And the IC50 [3]?
A: Its IC50 is over 100 µM.

Q: What about the IC50 [4] of the same compound?
A: The IC50 was 27.3 µM.

Q: What about the IC50 [5] of the same compound?
A: Its IC50 is 192 µM.

Q: Which results are given for `CCOC(=O)c1c(C)[nH]c(=O)c(C#N)c1-c1cccc2ccccc12`?
A: IC50 [1]: 31.4 µM; IC50 [2]: 32.3 µM; IC50 [3]: > 100 µM; IC50 [4]: 24 µM; IC50 [5]: 196 µM

Q: Which IC50 [2] does the source give for `COc1cccc2c1C(=O)c1c(O)c3c(c(O)c1C2=O)C[C@@](O)(C(=O)CO)C[C@@H]3O[C@H]1C[C@H](N)[C@H](O)[C@H](C)O1` [DOXORUBICIN] here?
A: Its IC50 is 3.39 µM.

Q: And the IC50 [3]?
A: Its IC50 is 25 µM.

Q: What about the IC50 [4] of the same compound?
A: Its IC50 is 0.23 µM.

Q: What about the IC50 [5] of the same compound?
A: Its IC50 is 89.7 µM.
